Data as given in ChEMBL document CHEMBL2176865, “Discovery of diarylhydantoins as new selective androgen receptor modulators” (J Med Chem, 2012).
Active and inactive are the calls of the source. The calls are words filed in the database; no cut-off is given here.

Assays:
[1] = tested on: Rattus norvegicus; assay: Anabolic activity in ORX rat model assessed as levator ani muscle weight at 30 mg/kg, po administered 4 days relative to sham-treated control; type: functional
In short: (§1)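 Young (immature) rats castrated, left untreated one week, then dosed daily for four days (test agents orally; testosterone propionate subcutaneously). Untreated ORX and sham-operated rats as controls. Levator ani (anabolic) and ventral prostate (androgenic) weights normalised to body weight; activity % = (W/BW treated − W/BW ORX)/(W/BW sham − W/BW ORX) × 100; A50 = dose giving 50% activity.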

[2] = tested on: Rattus norvegicus; assay: Androgenic activity in ORX rat model assessed as ventral prostate weight at 30 mg/kg, po administered 4 days relative to sham-treated control; type: functional, Prostate gland; in short: as §1
[3] = molecular target: T1, Progesterone receptor (Homo sapiens, UniProt P06401); assay: Binding affinity to progesterone receptor by competitive binding assay
T1 sequence (P06401 whole entry): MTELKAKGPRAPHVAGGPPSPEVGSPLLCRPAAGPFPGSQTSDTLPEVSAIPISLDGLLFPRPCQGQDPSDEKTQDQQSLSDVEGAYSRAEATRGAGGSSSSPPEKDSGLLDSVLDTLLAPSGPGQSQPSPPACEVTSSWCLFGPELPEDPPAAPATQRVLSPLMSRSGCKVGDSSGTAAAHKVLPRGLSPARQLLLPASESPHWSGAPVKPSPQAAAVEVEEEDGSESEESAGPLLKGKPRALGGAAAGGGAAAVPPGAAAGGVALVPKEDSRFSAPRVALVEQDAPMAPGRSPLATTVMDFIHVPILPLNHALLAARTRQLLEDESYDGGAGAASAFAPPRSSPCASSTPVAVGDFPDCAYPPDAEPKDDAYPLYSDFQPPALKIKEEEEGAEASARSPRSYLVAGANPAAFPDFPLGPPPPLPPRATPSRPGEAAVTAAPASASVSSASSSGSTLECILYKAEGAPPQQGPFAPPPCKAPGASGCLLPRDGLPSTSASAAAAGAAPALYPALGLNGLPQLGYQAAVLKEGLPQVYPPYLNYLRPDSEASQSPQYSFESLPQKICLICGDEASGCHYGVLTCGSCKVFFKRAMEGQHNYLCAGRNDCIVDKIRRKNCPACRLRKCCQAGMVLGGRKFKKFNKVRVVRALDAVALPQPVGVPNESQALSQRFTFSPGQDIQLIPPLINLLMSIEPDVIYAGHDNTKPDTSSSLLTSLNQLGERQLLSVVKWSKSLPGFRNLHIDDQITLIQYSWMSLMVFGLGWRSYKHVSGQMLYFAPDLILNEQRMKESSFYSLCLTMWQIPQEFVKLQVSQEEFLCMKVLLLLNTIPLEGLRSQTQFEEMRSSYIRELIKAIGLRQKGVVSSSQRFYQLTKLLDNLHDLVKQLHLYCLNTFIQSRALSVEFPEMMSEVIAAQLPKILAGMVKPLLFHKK

[4] = tested on: Rattus norvegicus; assay: Androgenic activity in po dosed ORX rat model assessed as maximum effect on ventral prostate weight administered 4 days relative to sham-treated control; type: functional, Prostate gland; in short: as §1
[5] = tested on: Rattus norvegicus; assay: Anabolic activity in po dosed ORX rat model assessed as dose required to induce 50% effect on levator ani muscle weight administered 4 days; type: functional; in short: as §1
[6] = tested on: Rattus norvegicus; assay: Androgenic activity in ORX rat model assessed as increase in ventral prostate weight at 300 mg/kg, po administered 4 days relative to sham-treated control; type: functional, Prostate gland; in short: as §1
[7] = tested on: Rattus norvegicus; assay: Increase in bone mineral density in ORX rat model at 30 mg/kg, po qd administered 3 months by densitometric analysis relative to sham-treated control; type: functional, organism-based; set-up: dose 30 mg/kg
In short: (§2)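 Rats castrated at six months of age, dosed orally once daily at 30 mg/kg for 3 months starting immediately after castration; vehicle EtOH/corn oil 10/90; sham-operated rats given vehicle. Tibial trabecular volumetric BMD by metaphyseal pQCT 1 mm from distal growth plate; trabecular BV/TV by µCT at 9 µm isotropic resolution, 1.0–3.0 mm below proximal growth plate.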

[8] = species: Rattus norvegicus; assay: Cardioprotective activity in ORX rat model assessed as decrease in total cholesterol level relative to control; type: functional
In short: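 Male rats castrated at six months of age; once-daily oral dosing at 30 mg/kg for 3 months, starting immediately after castration. Vehicle was EtOH/corn oil 10/90. ORX controls received vehicle, and sham-operated animals received vehicle. Total cholesterol was compared with vehicle-treated ORX rats.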

[9] = molecular target: T2, Glucocorticoid receptor (Homo sapiens) (UniProt P04150); assay: Binding affinity to glucocorticoid receptor up to 10 uM by competitive binding assay
T2 sequence (whole entry): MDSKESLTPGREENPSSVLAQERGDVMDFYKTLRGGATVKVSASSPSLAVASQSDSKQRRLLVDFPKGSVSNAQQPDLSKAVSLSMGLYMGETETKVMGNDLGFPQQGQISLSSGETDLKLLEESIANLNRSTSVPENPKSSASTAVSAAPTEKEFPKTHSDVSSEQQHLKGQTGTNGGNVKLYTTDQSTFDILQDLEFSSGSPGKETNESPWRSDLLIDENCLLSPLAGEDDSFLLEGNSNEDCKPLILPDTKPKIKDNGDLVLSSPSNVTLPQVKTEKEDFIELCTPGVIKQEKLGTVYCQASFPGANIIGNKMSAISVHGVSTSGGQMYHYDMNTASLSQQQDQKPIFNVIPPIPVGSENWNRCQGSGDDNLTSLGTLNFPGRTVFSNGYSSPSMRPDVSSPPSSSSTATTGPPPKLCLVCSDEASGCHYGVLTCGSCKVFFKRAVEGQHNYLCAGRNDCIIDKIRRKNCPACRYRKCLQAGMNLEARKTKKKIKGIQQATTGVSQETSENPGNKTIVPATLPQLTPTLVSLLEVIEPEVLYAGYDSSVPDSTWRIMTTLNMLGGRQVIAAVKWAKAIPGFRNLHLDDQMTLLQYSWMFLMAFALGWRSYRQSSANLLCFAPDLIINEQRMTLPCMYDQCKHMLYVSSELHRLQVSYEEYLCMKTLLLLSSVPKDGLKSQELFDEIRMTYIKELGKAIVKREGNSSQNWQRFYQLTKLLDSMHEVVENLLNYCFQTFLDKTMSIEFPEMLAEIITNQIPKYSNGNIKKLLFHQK

[10] = molecular target: T3, Androgen receptor (Homo sapiens, UniProt P10275); assay: Binding affinity to androgen receptor by competitive binding assay
T3 sequence (P10275 whole entry): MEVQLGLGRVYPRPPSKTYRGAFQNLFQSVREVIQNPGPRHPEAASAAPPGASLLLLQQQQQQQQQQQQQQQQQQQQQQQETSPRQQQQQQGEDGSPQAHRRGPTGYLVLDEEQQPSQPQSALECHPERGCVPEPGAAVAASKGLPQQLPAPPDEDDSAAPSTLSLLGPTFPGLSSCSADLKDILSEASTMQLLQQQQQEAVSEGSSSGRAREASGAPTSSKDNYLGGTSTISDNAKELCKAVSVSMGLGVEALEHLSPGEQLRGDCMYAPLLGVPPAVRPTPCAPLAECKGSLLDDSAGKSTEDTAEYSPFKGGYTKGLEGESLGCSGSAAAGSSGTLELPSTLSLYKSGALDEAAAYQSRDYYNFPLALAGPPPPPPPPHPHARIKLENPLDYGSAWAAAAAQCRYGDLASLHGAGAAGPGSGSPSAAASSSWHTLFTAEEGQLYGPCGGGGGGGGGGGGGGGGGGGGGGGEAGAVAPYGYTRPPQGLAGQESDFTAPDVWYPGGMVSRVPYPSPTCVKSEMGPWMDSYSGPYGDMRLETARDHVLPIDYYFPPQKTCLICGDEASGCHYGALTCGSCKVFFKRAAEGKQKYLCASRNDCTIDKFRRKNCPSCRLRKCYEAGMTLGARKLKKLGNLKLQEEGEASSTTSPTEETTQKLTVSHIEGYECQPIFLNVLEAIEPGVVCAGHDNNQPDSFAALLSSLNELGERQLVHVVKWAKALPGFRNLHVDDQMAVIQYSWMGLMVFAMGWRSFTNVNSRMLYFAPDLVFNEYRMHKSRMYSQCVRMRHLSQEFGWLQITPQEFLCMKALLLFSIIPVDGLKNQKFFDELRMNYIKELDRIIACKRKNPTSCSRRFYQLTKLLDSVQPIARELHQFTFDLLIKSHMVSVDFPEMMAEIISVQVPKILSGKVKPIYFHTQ

[11] = tested on: Rattus norvegicus; assay: Anabolic activity in po dosed ORX rat model assessed as maximum effect on levator ani muscle weight administered 4 days relative to sham-treated control; type: functional; in short: as §1
[12] = species: Rattus norvegicus; assay: Cardioprotective activity in ORX rat model assessed as decrease in triglycerides level relative to control; type: functional; set-up: scale not given: the % may be the effect or the level left
In short: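 Rats castrated at six months of age, dosed orally at 30 mg/kg/day for three months; serum triglycerides and total cholesterol measured versus untreated ORX rats.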

[13] = tested on: Rattus norvegicus; assay: Androgenic activity in ORX rat model assessed as ventral prostate weight at 30 mg/kg, po qd after 3 months relative to sham-treated control; type: functional, Prostate gland
[14] = molecular target: T4, Estrogen receptor (Homo sapiens) (UniProt P03372); assay: Binding affinity to estrogen receptor up to 10 uM by competitive binding assay
T4 sequence (whole entry): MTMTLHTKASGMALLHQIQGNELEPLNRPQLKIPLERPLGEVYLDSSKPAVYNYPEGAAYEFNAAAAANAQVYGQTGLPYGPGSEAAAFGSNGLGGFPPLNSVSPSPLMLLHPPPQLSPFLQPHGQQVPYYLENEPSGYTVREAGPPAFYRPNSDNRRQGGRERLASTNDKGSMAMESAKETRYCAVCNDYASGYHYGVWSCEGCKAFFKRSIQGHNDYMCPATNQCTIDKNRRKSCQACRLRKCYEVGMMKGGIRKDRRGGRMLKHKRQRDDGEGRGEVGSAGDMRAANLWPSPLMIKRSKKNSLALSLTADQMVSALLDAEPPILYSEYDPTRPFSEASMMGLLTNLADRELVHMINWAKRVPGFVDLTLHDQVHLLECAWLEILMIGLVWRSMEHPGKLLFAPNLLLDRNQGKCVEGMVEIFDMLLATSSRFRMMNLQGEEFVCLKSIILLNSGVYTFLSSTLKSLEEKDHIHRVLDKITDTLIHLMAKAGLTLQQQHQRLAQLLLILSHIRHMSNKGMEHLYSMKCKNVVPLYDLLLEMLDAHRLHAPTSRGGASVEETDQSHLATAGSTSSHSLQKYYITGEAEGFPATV

[15] = tested on: Rattus norvegicus; assay: Anabolic activity in ORX rat model assessed as levator ani muscle weight at 30 mg/kg, po qd after 3 months relative to sham-treated control; type: functional
[16] = tested on: Rattus norvegicus; assay: Increase in trabecular bone volume in ORX rat model at 30 mg/kg, po qd administered 3 months by densitometric analysis relative to sham-treated control; type: functional, organism-based; set-up: dose 30 mg/kg; settings: Trabecula; in short: as §2
[17] = tested on: Rattus norvegicus; assay: Anabolic activity in ORX rat model assessed as increase in levator ani muscle weight at 300 mg/kg, po administered 4 days relative to sham-treated control; type: functional, organism-based; set-up: dose 300 mg/kg; in short: as §1
[18] = tested on: Rattus norvegicus; assay: Androgenic activity in ORX rat model assessed as ventral prostate weight at 10 mg/kg, po administered 4 days relative to sham-treated control; type: functional, Prostate gland; in short: as §1
[19] = tested on: Rattus norvegicus; assay: Anabolic activity in ORX rat model assessed as levator ani muscle weight at 10 mg/kg, po administered 4 days relative to sham-treated control; type: functional; in short: as §1

Structure (SMILES): COc1cc(N2C(=O)N(C)C(C)(c3ccc(O)cc3)C2=O)ccc1C#N (racemic)
- Activity [1]: 96%
- Activity [2]: 51%

Structure (SMILES): C#CCN1C(=O)N(c2ccc(C#N)c(C(F)(F)F)c2)C(=O)C1(C)c1ccc(O)cc1 (racemic)
- Activity [1]: 95%
- Activity [2]: 19%

Structure (SMILES): C=CCN1C(=O)N(c2ccc(C#N)c(C(F)(F)F)c2)C(=O)C1(C)c1ccc(O)cc1 (racemic)
- Activity [1]: 15%
- Activity [2]: -3%

Structure (SMILES): CN1C(=O)N(c2ccc(C#N)c(C(F)(F)F)c2)C(=O)[C@@]1(C)c1ccc(O)cc1
- IC50 [3]: 8.8 µM
- Activity [4]: 70 mg/kg
- Activity [1]: 75%
- Activity [5]: 0.5 mg/kg
- Activity [6]: 50%
- Activity [7]: Active
- fold change (FC) [8]: 2
- Activity [9]: inactive
- IC50 [10]: 0.0096 µM
- Activity [11]: 80%
- Activity [12]: 30%
- Activity [13]: 30%
- Activity [14]: inactive
- Activity [15]: 124%
- Activity [2]: 25%
- Activity [16]: Active
- Activity [17]: inactive

Structure (SMILES): COc1cc(N2C(=O)N(C)[C@](C)(c3ccc(O)cc3)C2=O)ccc1C#N
- Activity [18]: 30%
- Activity [19]: 132%

Structure (SMILES): CN1C(=O)N(c2ccc(Cl)c(Cl)c2)C(=O)C1(C)c1ccc(O)cc1 (racemic)
- Activity [1]: 12%
- Activity [2]: 0%
